Assay [1] deals with Histone deacetylase 2 (Mus musculus) (UniProt P70288). The assay can be described thus: Effect on HDAC2 nuclear localization in LPS/IFNgamma-stimulated mouse RAW264.7 cells preincubated for 20 hrs followed by LPS/IFNgamma stimulation and measured after 1 hr by Hoechst staining based confocal laser scanning microscopy. Format: cell-based. A digest of the protocol:
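RAW 264.7 cells at 20,000 cells/cm2 received 1 μM RGFP966 for 20 h, then 1 h LPS/IFNγ. Fixed in 4% formaldehyde, permeabilized with 0.25% Triton X-100, blocked with 5% BSA. Primary antibodies 2 h at 4 °C, AlexaFluor secondaries 1 h, Hoechst nuclear stain. Confocal imaging at 630×; 4 independent experiments.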

Assay [2] addresses T1, Histone deacetylase 3 (Mus musculus) (UniProt O88895).
T1 sequence (whole entry): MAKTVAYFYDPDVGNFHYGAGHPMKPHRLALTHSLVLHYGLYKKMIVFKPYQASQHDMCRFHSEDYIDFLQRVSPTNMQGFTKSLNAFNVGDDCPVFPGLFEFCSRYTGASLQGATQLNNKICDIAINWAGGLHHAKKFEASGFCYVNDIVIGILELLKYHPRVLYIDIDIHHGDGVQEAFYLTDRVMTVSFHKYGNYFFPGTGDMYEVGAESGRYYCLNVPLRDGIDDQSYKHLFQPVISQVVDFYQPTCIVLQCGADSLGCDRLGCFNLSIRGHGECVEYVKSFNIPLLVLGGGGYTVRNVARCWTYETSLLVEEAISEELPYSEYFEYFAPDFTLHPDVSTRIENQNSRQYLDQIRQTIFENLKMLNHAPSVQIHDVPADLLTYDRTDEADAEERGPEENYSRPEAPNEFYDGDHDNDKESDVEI
In words: Inhibition of HDAC3 in mouse RAW264.7 cells assessed as effect on histone H3 peptide (KQLATKAAR) acetylation measured after 20 hrs by LC-MS/MS analysis. The assay is classed as cell-based. In outline: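 Histones from RAW 264.7 (20 h treatment) run on 15% SDS-PAGE (7 μg), Coomassie-stained H3/H4 bands excised, destained, and chemically acetylated with acetic anhydride-d6 in 1 M ammonium bicarbonate; endogenous lysine acetylation ratio derived by mass spectrometry from deuterated versus non-deuterated acetyl mass difference.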

Activity calls are given as the source filed them. No cut-off for these calls is given here.

Sequence of Histone deacetylase 2 (Mus musculus) (P70288 whole entry): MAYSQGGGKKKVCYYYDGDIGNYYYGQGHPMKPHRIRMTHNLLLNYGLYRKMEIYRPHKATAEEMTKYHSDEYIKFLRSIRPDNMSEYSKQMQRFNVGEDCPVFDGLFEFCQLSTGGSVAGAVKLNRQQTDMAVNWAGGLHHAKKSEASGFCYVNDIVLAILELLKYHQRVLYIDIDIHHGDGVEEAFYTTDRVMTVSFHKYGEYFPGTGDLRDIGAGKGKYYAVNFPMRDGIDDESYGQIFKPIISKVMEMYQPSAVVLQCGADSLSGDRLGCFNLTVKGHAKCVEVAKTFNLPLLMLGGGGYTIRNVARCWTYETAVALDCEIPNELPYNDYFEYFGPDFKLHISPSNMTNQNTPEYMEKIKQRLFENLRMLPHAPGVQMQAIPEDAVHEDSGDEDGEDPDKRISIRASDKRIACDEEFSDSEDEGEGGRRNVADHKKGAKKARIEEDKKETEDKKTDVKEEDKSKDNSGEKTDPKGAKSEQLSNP

For `Nc1cc(F)ccc1NC(=O)/C=C/c1cnn(C/C=C/c2ccccc2)c1`, in assay [1], the outcome was inactive. Moreover, the inhibition entry in assay [2] is “inactive”.

For the origin of these results see ChEMBL document CHEMBL5653624 (Biochem Pharmacol, 2016).
